Results: ChEMBL document CHEMBL4665841, “Rapid Solid-Phase Construction of Serine Hydrolase Probes Results in Selective Activity-Based Probes for Acyl Protein Thioesterases-1/2” (J Med Chem, 2020)
Calls of active or inactive are those of the source. No cut-off for these calls is given here.

Experiments:
[1] = target: Acyl-protein thioesterase 1/2 (Mus musculus, UniProt P97823+Q9WTL7); experiment: (§1) Inhibition of FP-Rh binding to APT-1/2 in mouse brain cytosolic fraction preincubated for 1 hr followed by FP-Rh addition and measured after 1 hr by SDS-PAGE analysis; assay type: tissue-based
Method in brief: (§2)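 Apparent IC50 by competitive ABPP. Mouse brain cytosolic or membrane fraction (1 mg/mL) preincubated 1 h at RT with six inhibitor concentrations (1:3 serial dilution from top 30 μM or 370 nM; 100x DMSO stock), then FP-rhodamine 1 h. 12% SDS-PAGE, fluorescence at 532/568 nm. Band intensities normalized to uninhibited FP-Rh control (100%); IC50 fitted from dose-response curve.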

[2] = target: T1, Acyl-protein thioesterase 1/2 (Mus musculus) (UniProt P97823+Q9WTL7); experiment: Inhibition of FP-Rh binding to APT-1/2 in mouse brain membrane fraction preincubated for 1 hr followed by FP-Rh addition and measured after 1 hr by SDS-PAGE analysis; assay type: cell membranes; details: time 2.0 hrs; method in brief: as §2
T1 sequence (P97823 whole entry, looked up): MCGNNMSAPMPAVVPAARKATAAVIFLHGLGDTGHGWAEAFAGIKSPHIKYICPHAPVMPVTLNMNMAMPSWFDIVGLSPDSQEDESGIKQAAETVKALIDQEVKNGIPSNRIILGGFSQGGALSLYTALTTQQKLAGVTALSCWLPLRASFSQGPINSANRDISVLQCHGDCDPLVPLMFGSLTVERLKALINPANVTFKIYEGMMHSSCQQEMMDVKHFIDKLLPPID
T1 sequence (Q9WTL7 whole entry, looked up): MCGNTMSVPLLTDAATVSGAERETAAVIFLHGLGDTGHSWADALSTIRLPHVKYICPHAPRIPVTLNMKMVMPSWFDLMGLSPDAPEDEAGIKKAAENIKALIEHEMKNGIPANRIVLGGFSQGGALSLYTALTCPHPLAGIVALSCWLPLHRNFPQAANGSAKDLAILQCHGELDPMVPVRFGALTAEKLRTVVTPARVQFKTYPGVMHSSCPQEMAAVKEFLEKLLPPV

[3] = target: T2, Monoacylglycerol lipase ABHD6 (Mus musculus, UniProt Q8R2Y0); experiment: Inhibition of FP-Rh binding to ABHD6 in mouse brain cytosolic fraction preincubated for 1 hr followed by FP-Rh addition and measured after 1 hr by SDS-PAGE analysis; assay type: tissue-based; method in brief: as §2
T2 sequence (Q8R2Y0 whole entry): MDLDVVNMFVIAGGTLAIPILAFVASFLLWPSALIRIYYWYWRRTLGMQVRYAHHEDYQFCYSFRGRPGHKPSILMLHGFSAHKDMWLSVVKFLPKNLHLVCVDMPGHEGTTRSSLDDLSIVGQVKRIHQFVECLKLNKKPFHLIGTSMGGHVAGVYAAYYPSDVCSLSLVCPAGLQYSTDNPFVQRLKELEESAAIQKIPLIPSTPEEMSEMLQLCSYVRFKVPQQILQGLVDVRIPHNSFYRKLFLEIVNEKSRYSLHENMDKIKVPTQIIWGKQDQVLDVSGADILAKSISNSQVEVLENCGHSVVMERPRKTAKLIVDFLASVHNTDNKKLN

Mus musculus = organism: Mus musculus; experiment: Selectivity ratio of apparent IC50 for inhibition of FP-Rh binding to ABHD6 in mouse brain cytosolic fraction to apparent IC50 for inhibition of FP-Rh binding to APT-1/2 in mouse brain membrane fraction; assay type: cell membranes
Method in brief: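 Ratio of apparent IC50 values from competitive ABPP in mouse brain fractions (1 mg/mL). Each IC50 came from a 1 h inhibitor preincubation over six 1:3-diluted concentrations, then 1 h FP-rhodamine. 12% SDS-PAGE and in-gel fluorescence; band intensity normalized to uninhibited control, then fitted to a dose-response curve.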

[4] = target: T1, Acyl-protein thioesterase 1/2 (Mus musculus); experiment: Inhibition of APT-1/2 in mouse brain membrane fraction at 0.1 to 1 uM preincubated for 1 hr followed by TAMRA-alkyne addition and measured after 1 hr by SDS-PAGE analysis based click chemistry labelling method; assay type: cell membranes; details: dose microM 0.1-1, time 2.0 hrs
Method in brief: (§3)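 Mouse brain cytosolic or membrane fraction (1 mg/mL; membrane pellet from 100,000 g spin, in 20 mM HEPES, 2 mM DTT, pH 7.2) incubated 1 h with probe added from 100x DMSO stock. CuAAC click with TAMRA-alkyne, THPTA, sodium ascorbate and CuSO4 for 1 h at room temperature; boiled in sample buffer, 12% SDS-PAGE, in-gel fluorescence.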

[5] = target: T1, Acyl-protein thioesterase 1/2 (Mus musculus); experiment: Inhibition of APT-1/2 in mouse brain cytosolic fraction at 0.1 to 1 uM preincubated for 1 hr followed by TAMRA-alkyne addition and measured after 1 hr by SDS-PAGE analysis based click chemistry labelling method; assay type: tissue-based; details: dose microM 0.1-1, time 2.0 hrs; method in brief: as §3
[6] = target: T1, Acyl-protein thioesterase 1/2 (Mus musculus); experiment: Inhibition of APT-1/2 in mouse brain membrane fraction at 1 uM preincubated for 1 hr followed by TAMRA-Lys(biotin)-NH-propyne addition and measured after 1 hr click chemistry labelling based Western blot analysis; assay type: cell membranes; details: time 2.0 hrs
Method in brief: (§4)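 Cytosolic or membrane mouse brain fraction (1 mg/mL) treated 1 h with 1 μM probe (100x DMSO stock) or DMSO. Click with TAMRA-Lys(biotin)-NHpropyne tag, THPTA, CuSO4, ascorbate, 1 h RT. Two cold-acetone precipitations, redissolved in PBS/2% SDS, diluted to 0.4% SDS, streptavidin pull-down 1 h at 25 °C. Gel fluorescence scanned, then blotted with anti-APT-1 or anti-APT-2 (0.5 μg/mL) overnight, HRP anti-rabbit, chemiluminescence.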

[7] = target: T1, Acyl-protein thioesterase 1/2 (Mus musculus); experiment: Inhibition of APT-1/2 in mouse brain cytosolic fraction at 1 uM preincubated for 1 hr followed by TAMRA-Lys(biotin)-NH-propyne addition and measured after 1 hr click chemistry labelling based Western blot analysis; assay type: tissue-based; details: time 2.0 hrs; method in brief: as §4
[8] = target: Acyl-protein thioesterase 1/2 (Homo sapiens) (UniProt O75608+O95372); experiment: Inhibition of FP-Rh binding to APT-1/2 in human A-431 cells at 1 uM preincubated for 2 hrs followed by compound washout and subsequent FP-Rh addition and measured after 1 hr by SDS-PAGE analysis
Chain of Acyl-protein thioesterase 1/2 (Homo sapiens) (O75608 whole entry, looked up): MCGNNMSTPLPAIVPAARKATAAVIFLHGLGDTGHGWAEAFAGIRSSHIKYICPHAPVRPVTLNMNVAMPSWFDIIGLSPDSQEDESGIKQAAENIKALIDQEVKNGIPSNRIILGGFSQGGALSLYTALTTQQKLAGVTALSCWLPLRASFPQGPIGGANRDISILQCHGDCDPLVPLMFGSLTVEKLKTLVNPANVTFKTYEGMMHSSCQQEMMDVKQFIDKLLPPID
Chain of Acyl-protein thioesterase 1/2 (Homo sapiens) (O95372 whole entry, looked up): as the sequence (Q9WTL7 whole entry, looked up) above, with N154A, T193S counted along it

[9] = target: T1, Acyl-protein thioesterase 1/2 (Mus musculus); experiment: as §1; assay type: tissue-based; details: time 2.0 hrs; method in brief: as §2

| IC50(app) [1] [µM] | inhibition [2] | IC50 [3] [µM] | Ratio IC50 (Mus musculus) | inhibition [4] | inhibition [5] | inhibition [6] | inhibition [7] | inhibition [8] | inhibition [9] | Structure (SMILES) |
| --- | --- | --- | --- | --- | --- | --- | --- | --- | --- | --- |
| 0.0118 | Active | > 30 | > 2500 | Active | Active | Active | Active | Active | – | [N-]=[N+]=NCCCC[C@H](NC(=O)CCCCCNC(=O)CN(Cc1ccccc1)C(=O)C1CCN(C(=O)n2ccnn2)CC1)C(N)=O |
| – | Active | – | – | – | – | – | – | – | Active | [N-]=[N+]=NCCCC[C@H](NC(=O)CCCCCNC(=O)c1ccc(CN2CCN(C(=O)ON3C(=O)CCC3=O)CC2)cc1)C(N)=O |
| 0.0279 | Active | 7.4 | 250 | Active | Active | Active | Active | Active | – | [N-]=[N+]=NCCCC[C@H](NC(=O)CCCCCNC(=O)c1ccc(CN2CCN(C(=O)n3ccnn3)CC2)cc1)C(N)=O |
| – | Active | – | – | – | – | – | – | – | Active | [N-]=[N+]=NCCCC[C@H](NC(=O)CCCCCNC(=O)CN(Cc1ccccc1)C(=O)C1CCN(C(=O)ON2C(=O)CCC2=O)CC1)C(N)=O |
| 0.46 | Active | > 30 | > 65 | – | – | – | – | – | – | [N-]=[N+]=NCCCC[C@H](NC(=O)CCCCCNC(=O)[C@H](Cc1ccccc1)NC(=O)C1CCN(C(=O)n2ccnn2)CC1)C(N)=O |
